This data set can be described thus: Toxicity liver stage against HepG2, at 10uM. Type of data set: cell-based. Also noted: test concentration 10 uM, cell line HepG2-A16-CD81EGFP. Conditions: human, HepG2-A16-CD81EGFP cells; read-out: INHIBITION
The gist of the method:
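Uninfected HepG2-A16-CD81EGFP cells, 3 × 10^3 per well, 1536-well, plated on prespotted compound at 10 μM final, parasite-free screening media added to match infected plates; puromycin 10 μM positive, DMSO 0.5% negative; run in parallel with 48 h PbLuc assay at 37 °C, 5% CO2; viability by CellTiter-Glo luminescence, normalized to controls.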
Regarding `Cc1noc([C@@H]2C[C@H](NC(=O)NC(C)C)CN2C)n1`, the cytotoxicity at 10 µM is -10.1%.

`CC(C)CC1CC(=O)Nc2c1cnn2Cc1ccco1` (stereo unspecified): the cytotoxicity at 10 µM was -2.75%.

On to `O=C(Nc1cccnc1)C1CCCN(c2cc(-n3cccn3)ncn2)C1` (stereo unspecified), for which the cytotoxicity at 10 µM is -5.36%.

`O=C(NC1CC1)C1CCN(c2nc3nc[nH]c(=O)c3s2)CC1`: the cytotoxicity at 10 µM was -6.5%.

`Cc1cc(=O)n(CC(=O)NCC2CCCO2)c(-c2ccc(F)cc2)n1` (stereo unspecified): the cytotoxicity at 10 µM was -10.8%.

As for `O=C(Cc1ccccc1)NCc1ccc(-c2ccccc2C(=O)O)cn1`, the cytotoxicity at 10 µM is -11.5%.

Take `Cc1ccnc(C2CCN(C(=O)c3cnn(C)c3)CC2)n1`: the cytotoxicity at 10 µM was -4.15%.

As to `CN1CCCC(CCCc2cccnc2)(C(N)=O)C1` (stereo unspecified), the cytotoxicity at 10 µM was -7.86%.

Take `Cc1nc(Nc2ccccn2)cc(C2CCCN2Cc2ncc[nH]2)n1` (stereo unspecified): the cytotoxicity at 10 µM was -3.11%.

Turning to `CC(C)c1nccn1-c1cccc(C2CCCN(S(=O)(=O)N(C)C)C2)n1` (stereo unspecified), the cytotoxicity at 10 µM is -3.11%.

As to `O=C(c1cnccn1)N1CCCC(c2cccc(-n3ccnc3)n2)C1` (stereo unspecified), the cytotoxicity at 10 µM is -9.08%.

Consider `O=C(NCc1nnc2n1CCC2)c1cn(-c2ccccc2Br)nn1`, for which the cytotoxicity at 10 µM was determined as 3.37%.

Turning to `COC(C)c1cccc(NCc2cccs2)c1` (stereo unspecified), the cytotoxicity at 10 µM is -8.94%.

As for `CS(=O)(=O)N1CCCC(c2nc(-c3ccccc3)c[nH]2)C1` (stereo unspecified), the cytotoxicity at 10 µM was 2.44%.

As to `COCCCN1Cc2cccc(NC(=O)c3ccccc3Cl)c2C1`, the cytotoxicity at 10 µM was -4.34%.

Turning to `O=C(c1ccc(-n2cccn2)nc1)N1CCC(c2ccc(O)cc2)CC1`, the cytotoxicity at 10 µM came out at 11.7%.

Regarding `CCN1CC(COC(=O)c2cc(C)nn2CC)CC1=O` (stereo unspecified), the cytotoxicity at 10 µM is -3.37%.

Take `COc1cc(C)c(S(=O)(=O)CC(=O)N(C)C2CC2)cc1OC`: the cytotoxicity at 10 µM is -3.81%.

`Cc1nc(CNc2cccc(Cl)c2Cl)cs1`: the cytotoxicity at 10 µM turned out to be 11.4%.

`COCCOCCNC(=O)c1ccc(N2CCC(C)=N2)cc1`: the cytotoxicity at 10 µM was 7.42%.

`CC(C)(C)n1ncc2c1CCCC2NCc1ccsc1` (stereo unspecified): the cytotoxicity at 10 µM worked out at 3.59%.

For `CCCS(=O)(=O)NCc1cccnc1OCc1ccccc1`, the cytotoxicity at 10 µM turned out to be 13%.

With `O=C(COc1cccc2c1CCC2=O)NCc1ccccc1Cl`, the cytotoxicity at 10 µM was -3.46%.

For the compound `CCC(=O)N1CCCC1c1ccsc1` (stereo unspecified), the cytotoxicity at 10 µM was -6.05%.

On to `CCN1CCN(C(=O)NCc2cccc(-c3cnn(C)c3)c2)CC1`, for which the cytotoxicity at 10 µM is -10%.

Take `CN1CCN(c2ccccc2NC(=O)c2ccco2)CC1`: the cytotoxicity at 10 µM was -5.92%.

Take `CCN(C)C(=O)CCN(C)Cc1cnc(C)s1`: the cytotoxicity at 10 µM was 4.04%.

Consider `CN(C(=O)c1ccc(S(=O)(=O)NC(C)(C)C)cc1)C1(C#N)CCC1`, for which the cytotoxicity at 10 µM was determined as 3.07%.

Regarding `CCc1noc(CN(CC(=O)N2CCCCC2)c2ccc(C)cc2)n1`, the cytotoxicity at 10 µM was -3.24%.

For the compound `COc1ccc(CN(C)C(=O)CCC(=O)c2cccs2)c(OC)c1OC`, the cytotoxicity at 10 µM was -10.7%.

With `Cc1cc(N2CCN(C(=O)c3cc(Cl)c[nH]3)CC2)nc(N)n1`, the cytotoxicity at 10 µM was -6.28%.

Take `N#CCSCCCN1CCCN(C(=O)c2ccccc2)CC1`: the cytotoxicity at 10 µM is -3.74%.

For `CCc1ccc(CN2CCN(c3ncc(Cl)cn3)CC2)nc1`, the cytotoxicity at 10 µM is 8.45%.

Take `CC(C)[C@@H]1CN(Cc2ccsc2)C[C@H]1NS(=O)(=O)N(C)C`: the cytotoxicity at 10 µM was -23.5%.

As to `CN1CCN(c2cc(Sc3cccs3)nc(N)n2)CC1CCO` (stereo unspecified), the cytotoxicity at 10 µM stood at 1.31%.

Regarding `CNC(=O)C1CCN(c2nccc(CCC(F)(F)F)n2)C1` (stereo unspecified), the cytotoxicity at 10 µM was -11.4%.

Regarding `CN(Cc1cc2n(n1)CCN(C(=O)[C@H]1CCCO1)C2)Cc1nccs1`, the cytotoxicity at 10 µM was 7.92%.

Take `CC(C)c1nnsc1CN1CCc2[nH]nc(-c3ccc(Cl)cc3)c2C1`: the cytotoxicity at 10 µM was -10.3%.

As for `COc1ccccc1-n1cc(CN2CCN(C)[C@@H]3CS(=O)(=O)C[C@@H]32)cn1`, the cytotoxicity at 10 µM is 14.5%.

As for `CCCc1cc(CN(C)C2CCSCC2)n[nH]1`, the cytotoxicity at 10 µM was -20.6%.

As for `COc1cc2nc(NCCNS(C)(=O)=O)cc(C)c2cc1OC`, the cytotoxicity at 10 µM was -1.08%.

For the compound `CN1CC2(CCN(C(=O)c3ccc(=O)n(C)c3)CC2)CC1=O`, the cytotoxicity at 10 µM was -4.46%.

In the case of `CC(C)[C@@H]1CN(C(=O)C2(c3ccccc3)CC2)C[C@H]1C(=O)O`, the cytotoxicity at 10 µM was 3.61%.

On to `COCCN1CCC(CN(CC2CCCO2)C(=O)CNC(C)=O)CC1` (stereo unspecified), for which the cytotoxicity at 10 µM is 1.48%.

In the case of `CC(C)N1CC2(CCCN(Cc3noc(C4CCCC4)n3)C2)CCC1=O` (stereo unspecified), the cytotoxicity at 10 µM worked out at 0.00194%.

As for `O=C(NCc1ccc2c(c1)CCCO2)c1ccc(C2CCNC2)cc1` (stereo unspecified), the cytotoxicity at 10 µM is -11.5%.

On to `Cc1cc(C(=O)N[C@H]2CN(CCC(N)=O)C[C@@H]2C2CC2)sc1C`, for which the cytotoxicity at 10 µM turned out to be 8.28%.

On to `CC(C)c1cccc(N2CCCC3(CCC(=O)N(C4CC4)C3)C2)n1` (stereo unspecified), for which the cytotoxicity at 10 µM was -5.01%.

For the compound `Cn1c(CN2CCOCC2)nnc1C1CCN(C(=O)C2CCCC2)CC1`, the cytotoxicity at 10 µM is -17.8%.

For `Nc1cc2c(nn1)CCN(C(=O)CC1CCCCC1)C2`, the cytotoxicity at 10 µM was -2.78%.

Turning to `CS(=O)(=O)NCCN1CCCC1c1ccc(Cl)cc1` (stereo unspecified), the cytotoxicity at 10 µM was found to be 3.6%.

For `Cc1ccc(C(=O)N(C2CC2)C2CC(=O)NC2=O)cc1F` (stereo unspecified), the cytotoxicity at 10 µM was -7.33%.

With `Cc1ccccc1C1(CNC(=O)CCN2C(=O)CCC2=O)CC1`, the cytotoxicity at 10 µM is -11.8%.

As for `c1cnnc(NCC2CN(Cc3ccon3)CCO2)c1` (stereo unspecified), the cytotoxicity at 10 µM is -32.2%.

On to `c1ccc(-n2cc(CN3CCCC3Cn3cncn3)nn2)cc1` (stereo unspecified), for which the cytotoxicity at 10 µM is -0.0716%.

Turning to `CNS(=O)(=O)c1cccc(CNc2ncccn2)c1`, the cytotoxicity at 10 µM is -9.7%.

In the case of `O=C(NCCNc1ncccn1)C1CC(=O)N(Cc2ccccn2)C1` (stereo unspecified), the cytotoxicity at 10 µM was -10.4%.

Regarding `Cn1ncc2c1CCCC2NCc1cccc(OC2CCCC2)c1` (stereo unspecified), the cytotoxicity at 10 µM is -19.3%.

`COCc1ccccc1C(=O)N(C)Cc1ncc(C)c(OC)c1C`: the cytotoxicity at 10 µM was -7.55%.

Turning to `O=C(CCOc1ccccc1)N1CCC(Nc2cccnn2)CC1`, the cytotoxicity at 10 µM was -9.29%.

In the case of `CC(C)NC(=O)C(c1ccccc1)N1CCn2c(nnc2C2CC2)C1` (stereo unspecified), the cytotoxicity at 10 µM is -3.3%.

In the case of `Fc1ccc(OCc2noc(CN3CCc4cncnc4C3)n2)cc1`, the cytotoxicity at 10 µM came out at 2%.

On to `CCc1noc(C(C)N2CCC(N3CCCC3)CC2)n1` (stereo unspecified), for which the cytotoxicity at 10 µM is -7.77%.

Take `CN(C(=O)c1cc(Cl)c[nH]1)C1CCN(c2ccccn2)CC1`: the cytotoxicity at 10 µM was -1.49%.

Take `CC1CN(CC(=O)NC2CCCC2)CCN1c1ccc2nncn2n1` (stereo unspecified): the cytotoxicity at 10 µM is -1.58%.

In the case of `CCc1nc(CN2CCN(C(=O)Cc3c(C)noc3C)CC2)cs1`, the cytotoxicity at 10 µM is -0.549%.

As to `O=C(NC1CC1)[C@H]1CC[C@@H]2[C@@H](CCN2c2ncc(F)cn2)O1`, the cytotoxicity at 10 µM is -1.65%.

For `O=C(C1CCC1)N1C[C@@H]2CN(Cc3ccncc3)C(=O)[C@@H]2C1`, the cytotoxicity at 10 µM was -113%.

For `CNC(=O)c1cc2c(nc1N(C)C)CCN(c1ncc(F)cn1)CC2`, the cytotoxicity at 10 µM is -131%.

For the compound `Cc1ccc(C(=O)N2C[C@H](N3CCOCC3)[C@@H]3OCCC[C@@H]32)cn1`, the cytotoxicity at 10 µM was -108%.

Regarding `O=C([C@@H]1COC[C@H]2CN(C3CCCC3)C[C@H]21)N1CCC(F)CC1`, the cytotoxicity at 10 µM is -103%.

These data come from ChEMBL document CHEMBL4513216, “Probing the Open Global Health Chemical Diversity Library for Multistage-Active Starting Points for Next-Generation Antimalarials” (ACS Infect Dis, 2020).
